Screens deposited in PubChem BioAssay by several laboratories.
Runt-CBFb FRET: inhibitors of RUNX1 Runt–CBFb binding, primary screen, biochemical, FRET, Cerulean-Runt, Venus-CBFb, uHTS; Cerulean-Runt/Venus-CBFb FRET ratio 530/480, 1 h; inhibition, % at 20 µM; actives 0.46% (n = 220,000); AID 1496, 2009;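 active = inhibition over about 50% at 20 µM in the single-dose screen, limit read from the data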
Target sequence (Q01196 whole entry, looked up): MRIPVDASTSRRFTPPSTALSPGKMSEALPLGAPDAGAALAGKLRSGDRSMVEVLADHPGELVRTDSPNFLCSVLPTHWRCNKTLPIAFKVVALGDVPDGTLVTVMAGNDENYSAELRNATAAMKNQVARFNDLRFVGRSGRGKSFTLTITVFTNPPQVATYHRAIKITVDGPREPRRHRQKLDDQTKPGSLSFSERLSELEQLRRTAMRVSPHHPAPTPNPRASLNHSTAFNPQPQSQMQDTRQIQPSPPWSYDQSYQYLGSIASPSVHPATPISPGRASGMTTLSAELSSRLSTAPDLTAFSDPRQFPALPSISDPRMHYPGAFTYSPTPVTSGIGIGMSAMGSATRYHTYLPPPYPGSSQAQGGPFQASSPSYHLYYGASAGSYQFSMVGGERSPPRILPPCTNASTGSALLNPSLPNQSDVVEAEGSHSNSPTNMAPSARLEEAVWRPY
Target sequence (Q13951 whole entry, looked up): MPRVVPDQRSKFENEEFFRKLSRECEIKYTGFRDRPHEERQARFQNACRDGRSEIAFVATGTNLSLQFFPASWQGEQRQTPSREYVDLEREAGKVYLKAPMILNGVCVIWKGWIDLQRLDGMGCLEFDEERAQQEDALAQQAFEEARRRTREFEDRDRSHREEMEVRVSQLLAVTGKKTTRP
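Doses: 20 µM compound in 1% DMSO | Material: Cerulean-labeled Runt domain protein | Amount: Each fluorescent fusion protein 100 nM | Schedule: Two 1 h room-temperature incubations shielded from light | Measured by: FRET fluorescence | Evaluation: Loss of energy transfer signal | Controls: Unlabeled CBFb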
RanGTP-Imp inh: inhibitors of RanGTP-importin-beta interaction, primary screen, biochemical, FRET, CFP-Ran, YFP-importin-beta, homogeneous | actives 1.1% (n = 300,000) | Ran GTPase (GTP-bound) - importin-beta complex | cell-free CFP-Ran/YFP-importin-beta FRET ratio | inhibition, % (concentration not given with the values);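 active = more than half of the replicate wells show a fall in the fluorescence ratio signal beyond about 16%, limit read from the data, passing the limit was not always enough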
CaV13 ICDI inh: Primary screen for inhibitors of IQ motif and Ca2+-dependent inactivation inhibitor domain binding in CACNA1D, Förster resonance energy transfer in living cells, … | HEK cells, CFP/YFP FRET ICDI-IQ, plate reader, 10 min; percent FRET-ratio fall versus neutral wells | inhibition, % at 12.3 µM | actives 0.098% (n = 340,000) | AID 743397;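 active = mean replicate inhibition of at least 30% and at least 1% of replicates passing that level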
Runt-SMMHC FRET: inhibitors of RUNX1 Runt–CBFb-SMMHC binding, primary screen, biochemical, FRET, Cerulean-Runt, Venus-CBFb-SMMHC, uHTS. Runt-related transcription factor 1 (Homo sapiens) + Core-binding factor subunit beta …. Cerulean-Runt/Venus-CBFb-SMMHC FRET ratio 530/480, 1 h. inhibition, % at 20 µM. actives 0.74% (n = 220,000). AID 1434, 2008;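 active = mean inhibition across duplicate retests at 20 µM reaching about 50%, limit read from the data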;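 also: inhibitors lower the FRET ratio by blocking Runt binding to CBFb-SMMHC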
Hck Nef HTS: inhibitors of Nef-activated human Hck kinase, primary screen, biochemical, Z-Lyte FRET, 384-well, Hck-YEEI; actives 0.68% (n = 220,000); Recombinant Hck-YEEI plus Nef, Z-Lyte FRET kinase assay; inhibition, % at 20 µM; Tyrosine-protein kinase HCK (Homo sapiens), P08631;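 active = Hck-Nef kinase inhibition above about 50%, limit read from the data; inactive = inhibition below that limit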
YIC counter: YIC intramolecular FRET probe signal interference, dose response, counter-screen for RanGTP-importin-beta inhibitor project, biochemical, fluorescence FRET; actives 40% (n = 1,000); shares compounds with RanGTP-Imp inh; IC50, µM; Purified YIC probe, intramolecular FRET ratio YFP/CFP;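 active = fitted half-maximal inhibitory concentration no more than tenfold above the top dose tested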
A number is an active result; – = inactive; ? = inconclusive; · = no result given. Shown are actives, neighbours in structure and some others; about 1.5% of the full set was active somewhere.

SMILES	Runt-CBFb FRET	RanGTP-Imp inh	CaV13 ICDI inh	Runt-SMMHC FRET	Hck Nef HTS	YIC counter
Cc1cnc(=O)[nH]c1SCC(=O)c1ccc(F)cc1	·	16.3	–	·	·	–
CCC(C)(C(=O)NC1CCCC1)N(C(=O)CNC(=O)c1ccccc1)c1c(C)n(C)n(-c2ccccc2)c1=O (centres undefined)	–	–	–	–	–	·
O=C(NNc1c2ccccc2nc2ccccc12)C(O)c1ccccc1 (centres undefined)	–	34	–	–	–	–
CNC(=O)c1c(C)[nH]c(=S)c(C#N)c1-c1ccco1	–	31.0	–	–	–	–
CCOC(=O)[C@@H]1CSCCS(=O)(=O)N1	·	·	–	·	·	·
COc1ccc(CCCNC(=O)C2(C)Cc3c(-c4cccc(C(N)=O)c4)ccnc3O2)cc1 (centres undefined)	·	·	–	·	·	·
CC(C)CCN1CCN(C2CSCCSC2)CC1CCO (centres undefined)	–	–	–	–	–	·
C=CCNc1sc(C(=O)c2ccc(Br)s2)c(N)c1C#N	–	19.0	–	–	–	5.57
COc1ccc(N2Cc3ccccc3/C2=N\C(=O)Nc2ccccc2)cc1	–	17.3	·	–	–	–
O=C(NC1CC1)c1ccc2c(Cl)c3c(nc2c1)CCCC3	–	17.5	–	–	–	–
CCCCNc1nc2c(-c3ccccc3)nnn2c2ccccc12	–	–	–	–	–	·
Cn1c(SCC(=O)c2ccc(O)cc2O)nnc1-c1ccccc1	·	–	–	·	·	·
CCOC(=O)N1CCC(NC(=O)c2ccc3c(Cl)c4c(nc3c2)CCCC4)CC1	–	·	–	–	–	·
N#C/C(=C(/O)CSc1ccccn1)c1nc2ccccc2s1	–	21	–	–	–	–
Cc1noc(C)c1NC(=O)N(C)C[C@@H]1OCc2cnnn2CCCC(=O)N([C@@H](C)CO)C[C@@H]1C	·	·	–	·	·	·
CCN(CC)Cc1c(O)ccc2c(-c3ccccc3)cc(=O)oc12	–	–	–	–	–	·
Cc1cccc(C)c1NC(=O)C1c2cccc[n+]2CC(=O)N1Cc1cccs1 (centres undefined)	–	23	–	–	–	–
COC(=O)Cn1c(=O)c2c(nc3n2CCCN3CCc2ccccc2)n(C)c1=O	·	25	–	·	·	–
O=C(c1ccc(Br)cc1)c1cc2ccc(O)cc2oc1=O	·	32.6	–	·	·	19.9
COc1ccc(NC(=O)CSCC(=O)Nc2sccc2C#N)cc1	·	–	–	·	·	·
COc1ccc(C2C(C#N)=C(N)Oc3cc(O)ccc32)cc1 (centres undefined)	·	·	–	·	·	·
COc1ccc(/C=C2/SC(=O)N(CCC(=O)Nc3ccc(C)cc3)C2=O)cc1OC	–	–	–	–	–	·
Cc1ccc(C(=O)Cn2nnc3ccccc32)cc1[N+](=O)[O-]	–	–	–	–	–	·
COC(=O)/C(C#N)=C/c1c(N2CCN(c3ccccc3)CC2)nc2c(C)cccn2c1=O	·	–	–	·	·	·
O=C(Oc1ccc2c3c(c(=O)oc2c1)CCCC3)c1ccco1	129.6	16.6	·	165.5	–	19.6
SMILES	Runt-CBFb FRET	RanGTP-Imp inh	CaV13 ICDI inh	Runt-SMMHC FRET	Hck Nef HTS	YIC counter
CC(=O)Oc1ccc2c3c(c(=O)oc2c1)CCCC3	·	–	–	·	·	·
Cc1c(/C=N\NC(=O)C2COc3ccccc3O2)c2ccccc2n1C (centres undefined)	–	23	–	–	–	–
CCc1ccc(C(=O)c2cc3ccc(O)cc3oc2=O)cc1	·	44.9	–	·	·	10.9
CC(NCc1cccs1)C(=O)NC1CCCCC1 (centres undefined)	–	17.4	–	–	–	–
CC(C)NC(=O)C1CC=CCC1C(=O)O (centres undefined)	–	25.4	–	–	–	–
Cc1cc(Br)cc(Br)c1OCC(=O)NNC(=O)c1ccoc1C	·	–	–	·	·	·
CCCCCNC(=O)C(C#N)c1nc2ccccc2nc1N1CC(C)OC(C)C1 (centres undefined)	·	·	·	·	–	·
Oc1ccc(Cl)cc1C1=Nc2ccccc2N=C(c2ccco2)C1	–	–	–	–	–	·
CC(C)NC(=O)C1(C)CSCC(=O)N1CC(F)(F)F (centres undefined)	·	·	–	·	·	·
O=C(/C=C/c1cccs1)Nc1ccc([N+](=O)[O-])cc1	–	18.8	–	–	–	–
CCOC(=O)/C(C#N)=C/c1ccc(N2CCN(C)CC2)cc1	–	19.6	–	–	–	15.7
COc1cccc2cc(-c3nnc(-c4ccccc4)o3)c(=O)oc12	·	?	–	·	–	·
COc1cccc(-c2cccc(NC(=O)C3CCN(C4CCOCC4)CC3)c2)c1	·	–	–	·	·	·
Cc1ccc(S(=O)(=O)N2CCN(C(=O)COC(=O)c3oc4ccccc4c3C)CC2)cc1	·	–	–	·	·	·
CC(C)c1ccccc1NC(=O)C1C2C=CC(C2)C1C(=O)O (centres undefined)	·	24.2	–	·	·	–
O=C(NCc1ccccc1CN1CCCC1)c1cccc(S(=O)(=O)N2CCOCC2)c1	·	·	–	·	·	·
CN1CCN(c2ccc(S(=O)(=O)N3CCCCC3)cc2NC(=O)Cc2ccc(Cl)cc2)CC1	–	40	–	–	–	–
Cc1cc(C)cc(C(=O)NCC(=O)OCC(=O)N2CCCC2)c1	·	·	–	·	·	·
C[C@H]1CN([C@@H](C)CO)C(=O)CCCn2nncc2CO[C@@H]1CN(C)S(=O)(=O)c1ccc(Oc2ccccc2)nc1	·	·	–	·	·	·
CCCN1CC(O)=C(C#N)C1=O	–	24.0	·	–	–	–
CCc1ccc(C2C3=C(CC(C)(C)CC3=O)Nc3c2c(=O)[nH]c2nc(C)nn32)cc1 (centres undefined)	61.9	39.8	–	·	–	7.12
COC(=O)c1ccc2nc(NC(=O)C(C)(C)C)sc2c1	–	20	–	–	–	–
Cc1ccc(-c2cn3nc(C)c(C)nc3n2)cc1	–	–	–	–	–	·
O=C(c1ccco1)[C@@H]1[C@@H]2C(=O)N(c3ccc(Br)cc3)C(=O)[C@@H]2C2c3ccccc3C=CN21 (some centres undefined)	–	·	·	–	–	·
Cc1ccc2nc(-c3ccccc3)cc(C(=O)N(C)CC(=O)Nc3ccccc3Br)c2c1	·	–	–	·	·	·
Cc1c(CCC(=O)NC2CC2)c(=O)oc2c(C)c(O)ccc12	·	27.1	·	·	·	19.9
CCc1ccc(NC(=S)N2CCCC(C(F)(F)F)C2)cc1 (centres undefined)	–	–	–	–	–	·
Cc1ccc(S(=O)(=O)c2cc3c(=O)n4cccc(C)c4nc3n(C3CCCCC3)c2=N)cc1	·	34	·	·	·	3.9
CC(=O)Nc1cc(C(=O)NCc2ccco2)ccc1Sc1ccc(Cl)cc1	–	–	–	–	–	·
